Assay results reported in the EternaBench riboswitch data.

System: MS2 coat protein
Experiment: apparent Kd, MS2 coat protein; higher = weaker binding; RNA-MaP array; FMN 200 µM where present
Summary of the method: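 Designs on Illumina sequencing-chip clusters, transcribed by stalled E. coli RNA polymerase, were exposed to SNAP-549-labelled MS2 coat protein in doubling steps from 0.7 or 1.5 nM up to 3 µM, without and then with constant ligand. The buffer held 100 mM Tris-HCl pH 7.5, 80 mM KCl, 4 mM MgCl2, BSA, DTT, yeast tRNA and Tween-20. Apparent Kd values are medians of filtered per-cluster binding-curve fits to green signal normalised to red-channel RNA signal and control-cluster median Fmax.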

[1] = designed as: OFF switch for flavin mononucleotide, no ligand
[2] = ligand present: flavin mononucleotide, designed as: OFF switch for flavin mononucleotide
[3] = designed as: ON switch for flavin mononucleotide, no ligand
[4] = ligand present: flavin mononucleotide, designed as: ON switch for flavin mononucleotide

| Sequence | apparent Kd [1] | apparent Kd [2] | apparent Kd [3] | apparent Kd [4] |
| --- | --- | --- | --- | --- |
| GAGUGCUGAGGAUAUACAUGAGGAUCACCCAUGUGCUUCAGCUAGGAGACUAGCAUUGGUAGAAGGUAGUACUC | 11.7 nM | 15.4 nM | – | – |
| GAAUGUCGGGUAGGAUAUGACGUGCCACGGAGGUCAGAAGGGCCACGACAUGAGGAUCACCCAUGUACUAUGUUCCUUUUUCGA | 13.6 nM | 31.8 nM | – | – |
| AAUAACAGAGGAUAUACUGUUUUAUGUGUUUGUUGUUUUGAACAUGAGGAUCACCCAUGUAGAAGGCUGAUUGA | 40.2 nM | 41.3 nM | – | – |
| CGGCGGGCAGGAUAUACAUGAGGAUCACCCAUGUGUGUCCAUACGCGUGAGUCCUCGUGUAGAAGGGUUUGUUG | 14.9 nM | 13.4 nM | – | – |
| GAUCCUUCUGUUAGGAUAUGCUUUGGGCUUCCGCAGCAGAAGGAACAUGAGGAUCACCCAUGUCCGAUGCCGUC | 80.5 nM | 98 nM | – | – |
| UAAGCGAUACAGAAGGGAAACAUGAGGAUCAGCCGCGACAUGAGGAUCACCCAUGUUUACUUAUUUCAGGAUAUGUACAGUAGC | – | – | 612 nM | 272 nM |
| AGUCUGAGAGGAUAUACAAGGGAAAAAAAAGUAAGAUCCCUACAUGAGGAUCACCCAUGUAGAAGGCUCUGACA | 98 nM | 43.8 nM | – | – |
| UUGGACGUCGUAGGAUUUGUAGGAUAUUCCUACAUGAGGAUCACCCAUGUUGACAUGGAAGAAGGACAGAAGGACGAUGUCCAU | – | – | 87.3 nM | 5.51 nM |
| CGAUAAAGCUGAGGAUAUGAGAAUAGAAAGAAAUCAGAAGGCAGACAUGAGGAUCACCCAUGUGAGUUCUCGAGAUUAGAUAUU | 25.2 nM | 60.6 nM | – | – |
| AUUUUGUCAGGAUAUGACUAGUAGCACGAAAGUGCUACUACUUAGAAGGGACAUGAGGAUCACCCAUGUAUUCC | 15.2 nM | 16.1 nM | – | – |
| GAGAAGUCAGGAUAUGCAUGGCGGGACUUGCGUCGUGGCGUGCAGAAGGGACAUGAGGAUCACCCAUGUGGAGG | 169 nM | 243 nM | – | – |
| UUAAAUCAUGUAGGAUAUGCAUGGCGAAGCUACGCAGAAGGACAUGAGGAUCACCCAUGUUAUAGCUACAGAGUUCUGUGGCAA | 102 nM | 233 nM | – | – |
| CUUUUGUGAGGAUAUUAGUAGUAGAUAGUUGGUGGUGUUGCUGAGAAGGCACAUGAGGAUCACCCAUGUACAAC | 344 nM | 335 nM | – | – |
| UUUUAGGGAGGAUAUACAUUUUUUUUAUUAUCCUCAUUAAUACAUGAGGAUCACCCAUGUAGAAGGCCCAUUUU | 39.2 nM | 164 nM | – | – |
| CCUGUACAUGAGGAUCACCCAUGUUAGGAUAUUCAGCCCGUCGAGUAUAAGGGUUUAAGAAGAAGGGACGUGGC | 15.4 nM | 16.1 nM | – | – |
| UCGCUGCGAGGAUAUACGUGCGCGCGCUUUCGUUUGCGCGUACAUGAGGAUCACCCAUGUAGAAGGCGCGCUGC | 16.2 nM | 15.8 nM | – | – |
| CCAUACCGAGGAUAUACAUGAGGAUCACCCAUGUCAAAACCACGUGUACGGCGGUCUUGUAGAAGGCGGAAAUA | 11 nM | 16 nM | – | – |
| AGUACUCCAGAAGGAUAUGCAUCGGUGGAUGUCCUUAGGCGGACGGUCACAUGAGGAUCACCCAUGUAGAAGGUCUGGGAGCCG | 39.8 nM | 238 nM | – | – |
| CUGCCACAUGAGGAUCACCCAUGUGAGGAUAUGGCCUGUUUGGCGUGUGCUGGCUCUGUCAGAAGGCGCGUGGG | 24.1 nM | 33.9 nM | – | – |

| Sequence | apparent Kd [1] | apparent Kd [2] | apparent Kd [3] | apparent Kd [4] |
| --- | --- | --- | --- | --- |
| AUAGAAAGAUUAAUAUGAUUACAUGAGGAUCACCCAUGUAUAAAGGAUAUCGACGUCAAUGACGUCGAGAAGGUUAUACAUAAU | 24.2 nM | 84 nM | – | – |
| GCUGUCGCGUGAGGAUAUGGUCGGCUGUGCUGACCAGAAGGCAUGUCGAUAGACAUGAGGAUCACCCAUGUGGUUAGGGCGGCU | – | – | 790 nM | 313 nM |
| CGGCGGAAAGGAUAUGCAUUAAUAUCCAAAUGUGGGCCACGACAUGAGGAUCACCCAUGUAGAAGGUUCAGCCG | 15.3 nM | 13.9 nM | – | – |
| UCAAGUAUGUAGGAUAUCGAUGUCGAAAGACAUCGAGAAGGACGUACAUGAGGAUCACCCAUGUAACUUGCAUG | 296 nM | 270 nM | – | – |
| CUUUCGUGAGGAUAUGUGGCUUCGAACGUGAGAUCGAGGCUACAGAAGGCACAUGAGGAUCACCCAUGUUCCUC | 34.3 nM | 395 nM | – | – |
| CGGUCGAUGUAAGGAUAUCGACUGGAUAACAGUCGAGAAGGUACAUGAGGAUCACCCAUGUAAACCUAUAAUAAAUAACGACCG | 11.2 nM | 14.6 nM | – | – |
| CCUAAGGAGGUAGGAUAUUGUGUGGUGGCCGGGCUCCCACGGCGAGCGGCACAAGAAGGAUCCCUACAUGAGGAUCACCCAUGU | – | – | 25.5 nM | 20.3 nM |
| UGGUACCAGGGAGGAUAUGGGAAGAUACAUGAGGAUCACCCAUGUUUAAGAAUGCCGAGAGGCAACUAGAAGGCCCUAGUACCU | – | – | 338 nM | 19 nM |
| CCUCCACAUGAGGAUCACCCAUGUCAGGAUAUCGUGUGUUUUUUUUCGGUCGCGCGUGCGAGAAGGGACGUCUU | 22.1 nM | 25 nM | – | – |
| AUCAGCUCGUCAGGAUAUAUAUCACUGCUUCGGCAGUGUAUUAAGAUCACAUGAGGAUCACCCAUGUAGAAGGGACGAGCUGAU | 16.8 nM | 20.2 nM | – | – |
| AAGAAACAUGAGGAUCACCCAUGUCACCUCACACGAGGAUAUCUGAAUCGAUUAGAUUACGGAGAAGGCGUGAUAA | – | – | 27.5 nM | 20.6 nM |
| UAUUAGUGAGGAUAUGAGUCGUAGAACAAUAGUACUACGUCUCAGAAGGUACAUGAGGAUCACCCAUGUUUCUC | 20 nM | 23.8 nM | – | – |
| GUCCUUUCUGAGGAUAUUAUCUGGUUCGAUUGAUAAGAAGGCAGUACAUGAGGAUCACCCAUGUGGGUCGUCUG | 31.6 nM | 69.5 nM | – | – |
| AGCUGUGGCCGAGGAUAUCUAAAACCUCAAAACGAAAUAUAAUCGAACAUGAGGAUCACCCAUGUAGAGAAGGCGGUCUCAGCA | 270 nM | 514 nM | – | – |
| UAUUUAUAAUAUUUUAACAUGAGGAUCACCCAUGUCGCUAGACAGGAUAUAUUUUAUUUGUUUAAGUAGAAGGGUCAUAGAUUU | – | – | 175 nM | 145 nM |
| CCCAUCGCAUGAGGAUAUGGUCAGCUUUGCUGACCAGAAGGCAUGUCAAUAGACAUGAGGAUCACCCAUGUAGUUAAGAUGGGA | – | – | 675 nM | 49.2 nM |
| GUCUUGUCAGGAUAUCUUACAUAACAAUCGUAGUUACCAUUGGAGAAGGGACAUGAGGAUCACCCAUGUUAGCC | 17.2 nM | 19.1 nM | – | – |
| AACGUGUAAGGAUAUGCUGCUCGUCACAAAAGUGAUGAGUAGCAGAAGGUACAUGAGGAUCACCCAUGUAAAGA | 35.4 nM | 73.8 nM | – | – |
| CAGCGAUAGCUGAACAAUCUAUCUGAGGAUAUUCAUAUAAAACAUGAGGAUCACCCAUGUAAUUGGGAGAAGGCAGAUAGAUUG | – | – | 22.4 nM | 6.11 nM |

| Sequence | apparent Kd [1] | apparent Kd [2] | apparent Kd [3] | apparent Kd [4] |
| --- | --- | --- | --- | --- |
| ACUAAGGAGGUAGGAUAUUGUGUGGUGGCCGGGCUCCCACGGCGAGCGGCACAAGAAGGAUCCCUACAUGAGGAUCACCCAUGU | – | – | 24 nM | 16.4 nM |
| CCAUGACCGGAGAAGGCAGUUUGUGGGCCUGUUCCUGUCGGAUACAUGAGGAUCACCCAUGUACCUGAGGAUAUCUGGUCGCAG | 5.06 nM | 6.13 nM | – | – |
| GUACUACAUGAGGAUCACCCAUGUGAGGAUAUGCGAAUUUCAUCAAAAGAUGAAAUUUGCAGAAGGCACUGUAC | 46.7 nM | 34 nM | – | – |
| AUCAUGUAAGGAUAUGACUACAUAAAAAAAAAAAAAUGUAGUCAGAAGGUACAUGAGGAUCACCCAUGUACAAA | 22.2 nM | 23.7 nM | – | – |
| GUAGCAUGCCAAGGAUAUUCAUAUAGUAGGCAAACAUGAGGAUCACCCAUGUAAUGAUAGCAGUGGGAGAAGGUGGGAUGCUAC | – | – | 47.5 nM | 22.2 nM |
| GCUGACGAUGUAGGAUAUCAGUAUAAUAAAUACUGAGAAGGACAUGAGGAUCACCCAUGUAACUCACGUCAGCAGAGGAAACUC | 17.6 nM | 20.4 nM | – | – |
| CCAUUUCAGUAAGGAUAUAUAAACAUGACGAUACAUGAGGAUCACCCAUGUGUAGAAGGUACUAAUACAUAUAAUGCAAUGCUC | 20.4 nM | 17.2 nM | – | – |
| GGGUUCAUGUAAGGAUAUGUAUUGUUAAUCGGAGCAGAAGGUACAUGAGGAUCACCCAUGUCAACCUAGAGCAAGGCUUCUUAG | 19.7 nM | 58 nM | – | – |
| GCGCUACAUGAGGAUCACCCAUGUGCGAACGCACGAGGAUAUGCAUGGGCUAAUGCUGGUGCAGAAGGCGUGGCGC | – | – | 31.8 nM | 22.6 nM |
| UCAAAGCCAUUUUGGCGAGUCACAUGAGGAUCACCCAUGUAACAGGAUAUCGAUUGGCUUCCCGGCGAGAAGGGUUACUAGGGA | 10.8 nM | 15.5 nM | – | – |
| UUUAUAUUCAGAGGAUAUUAAAGUAGUAUAAUAUAAGAAGGCUGUUUGUUUUGUAAAUUUAUUCUACAUGAGGAUCACCCAUGU | – | – | 19.5 nM | 15.7 nM |
| GCCUUACAUGAGGAUCACCCAUGUGAGGAUAUUAACAGCUGCACUACUGAAGCGGCUGUAAGAAGGCACGUGGU | 30.5 nM | 37.8 nM | – | – |
| GGAAAACAUGAGGAUCACCCAUGUGAGGAUAUCGAUGUCCAAAGAAAAGUGCGGGACUCGAGAAGGCACUUGGA | 52.9 nM | 33.7 nM | – | – |
| AUGUUGUCAGGAUAUCGUUAAUUUAGUUGUUUGUAUUAGUUCGAGAAGGGACAUGAGGAUCACCCAUGUUUGUA | 32 nM | 44 nM | – | – |
| CUUCCAGUUGCAGGAUAUCGAGAGGAGAGAUUACGAGAAGGGCAACAUGAGGAUCACCCAUGUAUGUGCUUGGGACAACCUAUC | 16.8 nM | 107 nM | – | – |
| AGGUAAGACUUAAUUGUGCUGGUGAGAAGGCUACUGGUUGUGGUCUACAUGAGGAUCACCCAUGUUGAGGAUAUCAUCGGUAUC | 606 nM | 72.7 nM | – | – |
| AUACCUUAUGAGAAGGCGAUCAUGAAACAUGAUCGAGGAUAUCAUGUAAACAUGAGGAUCACCCAUGUAUGGGUAUUAUGGUAC | – | – | 28.4 nM | 9.72 nM |
| AGGAAACAUGAGGAUCACCCAUGUAAAGAAGGGUGAGGAUAUACAAAGAAAAGAAAGAAAGUAGAAGGCACAAAAG | – | – | 556 nM | 635 nM |
